From PubChem BioAssay AID588423 (The Scripps Research Institute Molecular Screening Center, 2011)
Calls of active or inactive are those of the source.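 How the source made its calls: active means IC50 at or below 1 µM; inactive means the rest.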

Biological target: Protein-arginine deiminase type-4 (Homo sapiens) (UniProt Q9UM07)
Assay: PAD4 enzyme inhibition potency, late-stage follow-up, biochemical, BAEE substrate, citrulline absorbance, 0-15 µM range (AID 588423)
Settings: recombinant PAD4, BAEE citrulline colorimetric absorbance
Method in brief: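 Compound dosing: seven concentrations, 0–15 µM. Material: recombinant human PAD4 enzyme. Input: 0.2 µM PAD4 enzyme. Reagent: 10 mM BAEE. Signal: citrulline color, absorbance 540 nm. Times: 15 min compound preincubation, 15 min BAEE reaction, 37 °C.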

Sequence of Protein-arginine deiminase type-4 (Homo sapiens) (Q9UM07 whole entry, looked up): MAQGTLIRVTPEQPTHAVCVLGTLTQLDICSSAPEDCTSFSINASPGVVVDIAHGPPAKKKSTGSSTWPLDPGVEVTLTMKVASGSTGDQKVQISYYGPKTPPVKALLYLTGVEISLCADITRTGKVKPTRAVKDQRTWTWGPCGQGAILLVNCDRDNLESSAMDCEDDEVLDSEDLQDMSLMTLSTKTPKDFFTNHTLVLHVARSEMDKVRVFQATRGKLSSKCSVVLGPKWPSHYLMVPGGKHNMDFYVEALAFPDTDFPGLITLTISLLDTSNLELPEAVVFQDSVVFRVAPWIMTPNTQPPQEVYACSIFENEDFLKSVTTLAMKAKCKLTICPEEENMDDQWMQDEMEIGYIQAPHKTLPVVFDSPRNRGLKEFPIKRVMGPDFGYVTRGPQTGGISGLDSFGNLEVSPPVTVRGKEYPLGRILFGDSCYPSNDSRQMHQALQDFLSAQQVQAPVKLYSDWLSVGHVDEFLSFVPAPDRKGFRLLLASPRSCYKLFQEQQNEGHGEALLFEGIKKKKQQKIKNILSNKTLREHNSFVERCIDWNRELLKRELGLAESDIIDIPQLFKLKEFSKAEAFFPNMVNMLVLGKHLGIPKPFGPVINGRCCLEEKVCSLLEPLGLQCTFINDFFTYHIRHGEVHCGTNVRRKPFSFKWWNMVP

IC50: inactive
SMILES: O=C1C(O)=C(O)C(=O)c2ncccc21
